Experimental data published in ChEMBL document CHEMBL1132288, “Synthesis and in vitro pharmacology of a series of new chiral histamine H3-receptor ligands: 2-(R and S)-Amino-3-(1H-imidazol-4(5)-yl)propyl ether derivatives” (J Med Chem, 1999).
Active and inactive are the calls of the source. The calls are words filed in the database; no cut-off is given here.

Legend:
Histamine H3 receptor [1] = molecular target: T1, Histamine H3 receptor (Rattus norvegicus, UniProt Q9QYN8); experiment: Binding affinity of compound against Histamine H3 receptor
T1 sequence (Q9QYN8 whole entry): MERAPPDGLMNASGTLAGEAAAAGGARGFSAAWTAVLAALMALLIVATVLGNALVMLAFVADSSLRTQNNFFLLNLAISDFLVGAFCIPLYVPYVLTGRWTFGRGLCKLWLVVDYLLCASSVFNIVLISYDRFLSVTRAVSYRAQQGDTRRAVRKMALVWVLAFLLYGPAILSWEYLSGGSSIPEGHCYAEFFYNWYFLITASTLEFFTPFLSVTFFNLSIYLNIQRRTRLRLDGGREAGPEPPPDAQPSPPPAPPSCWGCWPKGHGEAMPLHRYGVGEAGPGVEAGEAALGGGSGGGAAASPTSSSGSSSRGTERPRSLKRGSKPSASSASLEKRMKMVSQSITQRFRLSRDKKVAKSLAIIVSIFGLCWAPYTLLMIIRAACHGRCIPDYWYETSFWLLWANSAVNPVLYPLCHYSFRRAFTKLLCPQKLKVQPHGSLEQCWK
Outline: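 Displacement of the radioligand [3H]R-(α)-methylhistamine from the histamine H3 receptor in an in vitro receptor binding assay.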

[2] = molecular target: Histamine H3 receptor (Rattus norvegicus) (UniProt Q9QYN8); experiment: Binding affinity for Histamine H3 receptor
Chain of Histamine H3 receptor (Rattus norvegicus) (Q9QYN8 whole entry): as above
Outline: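 Affinity for the H3 receptor measured in an in vitro binding assay by displacement of the radioligand [3H]R-(α)-methylhistamine.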

[3] = molecular target: Histamine H3 receptor (Rattus norvegicus) (UniProt Q9QYN8); experiment: Agonistic activity, Histamine H3 receptor dependent activation of G-proteins with GTP gamma-[35S] autoradiography of rat cortical tissue sections. at 10e-5 M conc.; weak response (between half-maximal and basal; format: functional; details: filed as partial agonist
Outline: (§1)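 Rat brain tissue sections were incubated with the test compound at the stated concentrations together with GTPγ[35S], then washed and dried. Film autoradiograms were digitized and quantified against [14C] standards. Responses were read from cerebral cortex and striatum, four animals per region, with cerebellum (no H3 receptors) as a nonspecific-effect control.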

[4] = molecular target: Histamine H3 receptor (Rattus norvegicus) (UniProt Q9QYN8); experiment: Agonistic activity, Histamine H3 receptor dependent activation of G-proteins with GTP gamma-[35S] autoradiography of rat striatal tissue sections. at 10e-5 M conc.; half-maximal response; format: functional; details: filed as partial agonist; outline: as §1
[5] = molecular target: Histamine H3 receptor (Rattus norvegicus) (UniProt Q9QYN8); experiment: Agonistic activity, Histamine H3 receptor dependent activation of G-proteins with GTP gamma-[35S] autoradiography of rat cortical tissue sections. at 10e-5 M conc.; half-maximal response; format: functional; details: filed as partial agonist; outline: as §1
[6] = molecular target: Histamine H3 receptor (Rattus norvegicus) (UniProt Q9QYN8); experiment: Agonistic activity, Histamine H3 receptor dependent activation of G-proteins with GTP gamma-[35S] autoradiography of rat cortical tissue sections. at 10e-5 M conc.;no response above basal; format: functional; outline: as §1
[7] = molecular target: Histamine H3 receptor (Rattus norvegicus) (UniProt Q9QYN8); experiment: Agonistic activity, Histamine H3 receptor dependent activation of G-proteins with GTP gamma-[35S] autoradiography of rat striatal tissue sections. at 10e-5 M conc.;no response above basal; format: functional; outline: as §1
[8] = molecular target: Histamine H3 receptor (Rattus norvegicus) (UniProt Q9QYN8); details: filed as antagonist; 10e-5 M
[9] = molecular target: Histamine H3 receptor (Rattus norvegicus) (UniProt Q9QYN8); details: filed as antagonist, 10e-6 M
[10] = molecular target: Histamine H3 receptor (Rattus norvegicus) (UniProt Q9QYN8); details: Striatum; 10e-5 M
[11] = molecular target: Histamine H3 receptor (Rattus norvegicus) (UniProt Q9QYN8); details: Striatum, filed as antagonist, 10e-6 M
[12] = molecular target: Histamine H3 receptor (Rattus norvegicus) (UniProt Q9QYN8); details: filed as antagonist; 10e-8 M
[13] = molecular target: Histamine H3 receptor (Rattus norvegicus) (UniProt Q9QYN8); details: Striatum; filed as antagonist; 10e-8 M
[14] = molecular target: Histamine H3 receptor (Rattus norvegicus) (UniProt Q9QYN8); details: 10e-8 M
[15] = molecular target: Histamine H3 receptor (Rattus norvegicus) (UniProt Q9QYN8); details: Striatum; 10e-8 M
[16] = molecular target: Histamine H3 receptor (Rattus norvegicus) (UniProt Q9QYN8); details: filed as antagonist; 10e-5 M; remark: listed apart in the source
[17] = molecular target: Histamine H3 receptor (Rattus norvegicus) (UniProt Q9QYN8); details: Striatum; filed as antagonist; 10e-5 M
Histamine H3 receptor [18] = molecular target: T1, Histamine H3 receptor; experiment: PKi was measured by Histamine H3 receptor binding assay (N-alpha-MeHA) on rat cerebral cortex.; format: tissue-based
Outline: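 Affinity measured by displacement of the radioligand [3H]R-(α)-methylhistamine in an in vitro H3-receptor binding assay.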

In the case of `N[C@@H]1C[C@H]1c1cnc[nH]1` [VUF-5296], the Ki (Histamine H3 receptor [1]) is reported as 3.16 nM.
`C[C@@H]1NCC[C@H]1c1c[nH]cn1` showed a pD2 [2] of 7.1.
In the case of `N[C@H](COCc1ccccc1)Cc1c[nH]cn1`, the Agonistic activity [3] is reported as “Partial agonist” and the Agonistic activity [4] is reported as “Partial agonist”.
For `N[C@@H](COCc1ccc(Br)cc1)Cc1c[nH]cn1`, the Agonistic activity [4] was “Partial agonist” and the Agonistic activity [5] was “Partial agonist”.
In the case of `N[C@@H](COCc1ccc(I)cc1)Cc1c[nH]cn1`, the Agonistic activity [6] is reported as “inactive” and the Agonistic activity [7] is reported as “inactive”.
With `NCCc1c[nH]cn1.N[C@H](COCc1ccc(Br)cc1)Cc1c[nH]cn1` the Antagonist activity [8] was “Partial antagonist”, the Antagonist activity [9] was “Antagonist” and the Antagonist activity [10] was “Partial agonist”. The Antagonist activity [11] was “Antagonist”.
For `NCCc1c[nH]cn1.N[C@@H](COCc1ccc(Br)cc1)Cc1c[nH]cn1`, the Antagonist activity [8] was “Partial antagonist”, the Antagonist activity [9] was “Antagonist” and the Antagonist activity [10] was “Partial agonist”. The Antagonist activity [11] was “Antagonist”.
Molecule `C[C@H]1NCC[C@@H]1c1c[nH]cn1` has a pD2 [2] of 7.1.
With `C[C@@H](N)Cc1c[nH]cn1` the pD2 [2] was 8.4.
For `c1nc(CC2CCNCC2)c[nH]1`, the pD2 [2] was 8.
`N[C@H](Cc1ccccc1)C(=O)NCCc1c[nH]cn1` was tested, and the Ki (Histamine H3 receptor [1]) was greater than 10000 nM.
In the case of `NCCc1c[nH]cn1.S=C(NC1CCCCC1)N1CCC(c2c[nH]cn2)CC1`, the Antagonist activity [12] is reported as “Agonist” and the Antagonist activity [13] is reported as “Antagonist”.
`N=C(NCc1ccc(Cl)cc1)SCCCc1c[nH]cn1.NCCc1c[nH]cn1` was tested, and the Antagonist activity [14] was “inactive” and the Antagonist activity [15] was “inactive”.
In the case of `NCCc1c[nH]cn1.N[C@@H](COCC1CCCCC1)Cc1c[nH]cn1`, the Antagonist activity [16] is reported as “Antagonist”, the Antagonist activity [9] is reported as “Antagonist” and the Antagonist activity [17] is reported as “Antagonist”. The Antagonist activity [11] was “Antagonist”.
For `N[C@@H](COCc1ccccc1)Cc1c[nH]cn1`, the Agonistic activity [6] was “inactive” and the Agonistic activity [7] was “inactive”.
`Ic1ccc(COCCCc2c[nH]cn2)cc1.NCCc1c[nH]cn1` was tested, and the Antagonist activity [14] was “inactive” and the Antagonist activity [15] was “inactive”.
`c1ccc(COCCCc2c[nH]cn2)cc1` [PROXYFAN] gave a Ki (Histamine H3 receptor [18]) of 5.01 nM.
Work on `N[C@@H](Cc1ccccc1)C(=O)NCCc1c[nH]cn1` yielded a Ki (Histamine H3 receptor [1]) of 100 nM.
`N=C(N)SCCc1c[nH]cn1` showed a pD2 [2] of 8.1.
With `N[C@H](COCc1ccc(I)cc1)Cc1c[nH]cn1` the Agonistic activity [6] was “inactive” and the Agonistic activity [7] was “inactive”.
